Results on 21 compounds are retold here after publication PMC4127403 (Analytical chemistry, 2012).

The target in series [1] is aequorin (AEQ), cysteine-free mutant (Aequorea victoria, UniProt P07164, C152S/C159S/C187S). Put plainly: AEQ bioluminescence inhibition assay. The following applies: for effect on bioluminescence emission of AEQ: 5.0 × 10^–10 M coelenterazine, 2 h incubation; for expected suitability for the inhibition assay: speculated, compounds not available, test planned. In kind it is biochemical.
Chain of aequorin (AEQ), cysteine-free mutant (P07164 8-196 C152S/C159S/C187S): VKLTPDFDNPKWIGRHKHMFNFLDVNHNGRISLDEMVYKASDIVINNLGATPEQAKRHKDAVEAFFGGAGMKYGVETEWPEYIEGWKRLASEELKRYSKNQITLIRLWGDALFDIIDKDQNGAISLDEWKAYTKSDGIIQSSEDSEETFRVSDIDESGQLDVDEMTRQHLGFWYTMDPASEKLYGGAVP

Another series addresses apoaequorin (apoAEQ) (Aequorea victoria, UniProt P07164, C152S/C159S/C187S). Put plainly: Coelenterazine dose-response curve - EC50 determination. In kind it is biochemical.
Series [2] relates to aequorin (AEQ). Put plainly: Selectivity studies of the AEQ inhibition assay. Conditions: 1.0 × 10^−4 M compound, 5.0 × 10^−10 M coelenterazine. The class given is biochemical, Aequorea victoria. An outline of the steps:
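Selectivity used the optimized inhibition format with various organic compounds dissolved in DMSO. 1.21 × 10−7 M apoAEQ was incubated with 1.0 × 10−4 M compound and 5.0 × 10−10 M coelenterazine, 2 h at 4 °C. Light was triggered by Ca2+ (100 mM CaCl2, 100 mM Tris/HCl pH 7.5) and collected for 6 s. Values are the mean of three measurements ± 1 standard deviation.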

For series [3] the following is noted: cited from earlier work.
For series [4] the following is noted: fetal rat plasma and brain; cited from earlier work.
Series [5] has as its system aequorin (AEQ). Nature of the series: AEQ bioluminescence inhibition assay in spiked human serum. The class given is biochemical, Aequorea victoria. An outline of the steps: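 Cysteine-free apoaequorin was expressed in E. coli, secreted, and purified by DEAE and butyl HIC to >95% purity. Human serum was spiked with test compound standards in DMSO (90 μL serum + 10 μL standard). 20 μL of this was added to 80 μL 1.21 × 10−7 M apoAEQ in Buffer A with 5.0 × 10−10 M final coelenterazine, in triplicate, held 2 h at 4 °C. Ca2+/Tris pH 7.5 injection triggered light, collected for 6 s.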

Series [6] deals with aequorin (AEQ). Put plainly: AEQ bioluminescence inhibition assay in spiked tap water. In kind it is biochemical, Aequorea victoria. Put shortly:
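Tap water was spiked with test compound standards prepared in DMSO. Same conditions as the buffer assay: 20 μL sample into 80 μL 1.21 × 10−7 M apoAEQ (30 mM Tris/HCl pH 7.5, 2 mM EDTA), 5.0 × 10−10 M final coelenterazine, triplicates, 2 h at 4 °C. Light was triggered with 100 μL 100 mM Tris/HCl pH 7.5, 100 mM CaCl2 and read for 6 s.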

Series [7] concerns aequorin (AEQ). Put plainly: Effect of OH-PCB on AEQ. In kind it is biochemical, Aequorea victoria. Conditions: initial experiments with apoaequorin and coelenterazine. Put shortly: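 ApoAEQ stock was diluted to 1.21 × 10−7 M in 30 mM Tris/HCl pH 7.5, 2 mM EDTA and charged with three-fold molar excess coelenterazine, 4 °C, 18 h. Aequorin was then mixed with test compound in DMSO at 10% or 20% v/v, with DMSO-only and buffer controls. A 10 μL portion was triggered with 50 μL 100 mM Tris/HCl pH 7.5, 100 mM CaCl2 and read on a tube luminometer.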

Chain of apoaequorin (apoAEQ) (P07164 8-196 C152S/C159S/C187S): as above

Take `Oc1ccc(-c2cc(Cl)c(Cl)c(Cl)c2Cl)cc1Cl` [4-hydroxy-2',3,3',4',5'-pentachlorobiphenyl]: in series [1], inhibition was half-maximal at 2.28 µM (IC50) and the “effect on bioluminescence emission of AEQ” value (“effect … of AEQ” for short) is reported as “greatly inhibited aequorin bioluminescence”.
Compound `Oc1ccc(Cc2nc3c(Cc4ccccc4)nc(-c4ccc(O)cc4)cn3c2O)cc1` [coelenterazine] gave an EC50 on apoaequorin (apoAEQ) of 0.0618 µM.
For `Oc1ccc(-c2c(Cl)c(Cl)cc(Cl)c2Cl)c(Cl)c1` [4-hydroxy-2,2',3',5',6'-pentachlorobiphenyl], in series [1], the half-maximal inhibitory concentration (IC50) was 9.77 µM and the “effect … of AEQ” value was “greatly inhibited aequorin bioluminescence”.
The compound `Oc1cccc(-c2cc(Cl)ccc2Cl)c1O` [2,3-dihydroxy-2',5'-dichlorobiphenyl] gave an IC50 in series [1] of 1380 µM.
In the case of `NC12CC3CC(CC(C3)C1)C2` [amantadine], the “effect on bioluminescence generated by AEQ” value (from here on “effect … by AEQ”) in the series on aequorin (AEQ) [2] is given as “do not decrease the bioluminescence”.
With `Oc1cccc(-c2ccc(Cl)c(Cl)c2)c1O` [2,3-dihydroxy-3',4'-dichlorobiphenyl], in series [1], the IC50 amounted to 550 µM.
As to `Oc1c(Cl)cc(-c2cc(Cl)c(Cl)cc2Cl)c(Cl)c1Cl` [4-hydroxy-2,2',3,4',5,5'-hexachlorobiphenyl], the “expected suitability for the inhibition assay” value in series [1] is listed as “would be suitable for this inhibition assay”. For the same compound, the “estrogenic activity” value in series [3] is “anti-estrogenic”.
Turning to `Oc1c(Cl)ccc(Cl)c1-c1cc(Cl)c(Cl)cc1Cl` [2-hydroxy-2',3,4',5',6-pentachlorobiphenyl], in series [1], the IC50 came out at 0.028 µM. This compound also registered a detection limit in series [1] (best detection limit of the assay (abstract)) of 11 nM.
With `Oc1c(Cl)cc(-c2ccc(Cl)c(Cl)c2)c(Cl)c1Cl` [4-hydroxy-2,3,3',4',5-pentachlorobiphenyl], the “levels of thyroxine after exposure” value in series [4] is “lower levels of thyroxine”. For the same compound, in series [1], the “expected suitability for the inhibition assay” value is reported as “would be suitable for this inhibition assay”. The “estrogenic activity” value in series [3] is reported as “weakly estrogenic”.
For the compound `Oc1ccccc1-c1cc(Cl)c(Cl)c(Cl)c1Cl` [2 hydroxy-2',3',4',5'-tetrachlorobiphenyl], the IC50 in series [1] stood at 1.33 µM.
In the case of `Oc1c(Cl)cc(-c2ccccc2Cl)cc1Cl` [4-hydroxy-2',3,5-trichlorobiphenyl], inhibition in series [1] was half-maximal at 290 µM (IC50).
In the case of `Oc1c(Cl)cc(-c2ccc(Cl)cc2Cl)cc1Cl` [4-hydroxy-2',3,4',5-tetrachlorobiphenyl], the concentration for half-maximal inhibition (IC50) in series [1] was determined as 17.5 µM.
For `Oc1cccc(-c2ccc(Cl)cc2)c1` [3-hydroxy-4'-chlorobiphenyl], in series [1], the IC50 is above 2000 µM and the “effect … of AEQ” value is “did not produce a decrease in the bioluminescence emission of AEQ”.
Consider `O=C(O)c1cccc(Cl)c1` [3-chloro-benzoic acid], for which the “effect … by AEQ” value in the series on aequorin (AEQ) [2] is “do not decrease the bioluminescence”.
On to `Oc1ccc(-c2c(Cl)cc(Cl)cc2Cl)cc1` [4-hydroxy-2',4',6'-trichlorobiphenyl], for which the IC50 in series [1] is 15.4 µM.
As to `CN1CCC[C@H]1c1cccnc1` [nicotine], the “effect … by AEQ” value in the series with aequorin (AEQ) [2] is recorded as “do not decrease the bioluminescence”.
`Oc1ccccc1-c1c(Cl)cc(Cl)cc1Cl` [2-hydroxy-2',4',6'-trichlorobiphenyl]: the half-maximal inhibitory concentration (IC50) in series [1] stood at 155 µM.
On to `Oc1ccc(-c2ccc(Cl)c(Cl)c2)cc1O` [3,4-dihydroxy-3',4'-dichlorobiphenyl], for which, in series [1], the IC50 is above 2000 µM and the “effect … of AEQ” value is given as “did not produce a decrease in the bioluminescence emission of AEQ”.
On to `Oc1ccc(-c2cc(Cl)ccc2Cl)cc1` [4-hydroxy-2',5'-dichlorobiphenyl], for which, in series [1], the IC50 is 138 µM.
`Oc1ccc(Cl)cc1-c1cc(Cl)c(Cl)c(Cl)c1Cl` [2-hydroxy-2',3',4',5,5'-pentachlorobiphenyl] yielded a half-maximal inhibitory concentration (IC50) in series [1] of 0.097 µM. In series [1] (5.0 × 10^−10 M coelenterazine, buffer), this compound showed a detection limit of 33 nM. In series [1] (buffer containing HSA (data not shown)), the “detection limit in buffer containing HSA” value turned out to be 3.45 µM. The “detection limit in serum” value in the series on aequorin (AEQ) [5] amounted to 5.02 µM. Also, the “detection limit in tap water” value with aequorin (AEQ) [6] was determined as 132 nM. In addition, the “decrease of AEQ bioluminescence activity” value in the series with aequorin (AEQ) [7] was found to be 99%.
On to `Oc1c(Cl)cc(-c2ccc(Cl)c(Cl)c2)cc1Cl` [4-hydroxy-3,3',4',5-tetrachlorobiphenyl], for which, in series [1], the half-inhibitory concentration (IC50) is 130 µM and the “effect … of AEQ” value is listed as “only a small alteration of the bioluminescence signal”.
